Laboratory results as given in ChEMBL document CHEMBL1132449, “Pyrroloquinoxaline derivatives as high-affinity and selective 5-HT(3) receptor agonists: synthesis, further structure-activity relationships, and biological studies” (J Med Chem, 1999).

Legend:
[1] = target: T1, Serotonin 3 (5-HT3) receptor (Rattus norvegicus, UniProt P35563+Q9JJ16); experiment: Binding affinity against 5-hydroxytryptamine 3 (5-HT3) receptor from rat cortical homogenate using [3H]zacopride as radioligand
T1 sequence (P35563 whole entry): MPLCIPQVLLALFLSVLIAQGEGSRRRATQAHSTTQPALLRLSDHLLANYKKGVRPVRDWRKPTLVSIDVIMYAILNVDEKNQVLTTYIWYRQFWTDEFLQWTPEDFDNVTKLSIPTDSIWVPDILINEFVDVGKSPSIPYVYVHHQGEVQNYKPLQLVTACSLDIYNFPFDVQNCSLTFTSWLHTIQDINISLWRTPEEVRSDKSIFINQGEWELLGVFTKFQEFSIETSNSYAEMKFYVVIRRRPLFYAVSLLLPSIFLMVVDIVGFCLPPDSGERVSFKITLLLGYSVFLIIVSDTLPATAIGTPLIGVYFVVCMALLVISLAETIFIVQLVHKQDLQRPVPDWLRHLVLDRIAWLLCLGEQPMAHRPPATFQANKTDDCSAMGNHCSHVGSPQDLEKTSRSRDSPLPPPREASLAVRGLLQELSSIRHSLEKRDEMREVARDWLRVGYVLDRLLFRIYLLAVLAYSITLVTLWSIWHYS
T1 sequence (Q9JJ16 whole entry): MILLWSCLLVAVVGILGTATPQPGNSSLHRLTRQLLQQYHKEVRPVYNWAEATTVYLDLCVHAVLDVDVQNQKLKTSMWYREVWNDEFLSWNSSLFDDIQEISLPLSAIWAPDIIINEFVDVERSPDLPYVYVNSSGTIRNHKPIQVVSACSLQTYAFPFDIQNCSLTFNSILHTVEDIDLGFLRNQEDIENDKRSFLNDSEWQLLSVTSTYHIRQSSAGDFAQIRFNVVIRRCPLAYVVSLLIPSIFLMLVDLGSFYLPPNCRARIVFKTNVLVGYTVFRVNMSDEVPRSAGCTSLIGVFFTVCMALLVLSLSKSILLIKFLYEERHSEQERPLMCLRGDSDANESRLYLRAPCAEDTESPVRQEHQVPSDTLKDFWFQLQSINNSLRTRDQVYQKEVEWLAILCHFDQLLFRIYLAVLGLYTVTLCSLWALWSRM
How it was run: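 Male rat cortices, stored at -80 °C, were homogenized in ice-cold 25 mM Tris HCl pH 7.4 and spun at 50000g. Membranes were preincubated 10 min at 37 °C, washed, and resuspended with 10 µM pargyline (10 mg tissue/sample). They were incubated with 0.4 nM (final) [3H]zacopride for 30 min at 25 °C, filtered through PEI-treated GF/B and counted. IC50 came from dose-inhibition curves, mean ± SEM of three determinations.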

[2] = target: Serotonin 3 (5-HT3) receptor; experiment: Effective concentration against 5-Hydroxytryptamine 3 receptor by measuring [14C]guanidinium uptake on NG108-15 cells.; type: functional, cell-based
NG108-15 [3] = experiment: The compound was tested for efficacy against 5-Hydroxytryptamine 3 receptor by measuring [14C]guanidinium uptake on NG108-15 cells.; A = Agonist; type: functional, cell-based; conditions: filed as agonist
How it was run: (§1)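 NG108-15 cells, grown 2 days, were washed in HEPES saline pH 7.4. They were exposed 10 min at 37 °C to buffer (135 mM NaCl, 10 mM guanidinium) with […] [14C]guanidinium, 1 mM 5-HT, […] and/or 8 drug concentrations. Cells were washed in ice-cold choline buffer, dissolved in NaOH and counted by scintillation. Assays run in triplicate.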

NG108-15 [4] = experiment: The compound was tested for efficacy against 5-Hydroxytryptamine 3 receptor by measuring [14C]guanidinium uptake on NG108-15 cells; PA=Partial agonist; type: functional, cell-based; conditions: filed as partial agonist; how it was run: as §1
[5] = The compound was tested for brain to plasma partition in rat; type: ADME, organism-based; conditions: brain and plasma, read-out: AUC ratio
How it was run: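 Male CD-COBS rats (175-200 g) received hydrochloride salts in saline i.v. at 5 mg/kg and were killed 60, 120 and 180 min after dosing. Plasma and brain levels were measured by HPLC-UV (254 nm) after liquid-liquid or solid-phase extraction with an internal standard. The ratio is brain-to-plasma AUC_t, 2-3 rats per point.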

[6] = target: T1, Serotonin 3 (5-HT3) receptor; experiment: The compound was tested for the binding affinity against 5-hydroxytryptamine 3 receptor using [3H]zacopride as radioligand.; type: protein-complex assay

| Structure (SMILES) | IC50 [1] [nM] | further results |
| --- | --- | --- |
| c1csc(CN2CCN(c3nc4ccccc4n4cccc34)CC2)c1 | 22 |  |
| Cc1cc2nc(N3CCN(C)CC3)c3cccn3c2cc1C | 30 |  |
| OCCN1CCN(c2nc3cc(F)ccc3n3cccc23)CC1 | 2.6 | EC50 [2]: 2.4 nM; Efficacy (NG108-15 [3]): Agonist |
| Cc1cccc2nc(N3CCN(Cc4ccccc4)CC3)c3cccn3c12 | 8.8 | EC50 [2]: 12 nM; Efficacy (NG108-15 [3]): Agonist |
| Fc1ccc2c(c1)nc(N1CCN(Cc3ccc(Br)o3)CC1)c1cccn12 | 148 |  |
| CN1CCN(c2nc3cc(C#N)ccc3n3cccc23)CC1 | 104 |  |
| Fc1cccc2nc(N3CCN(Cc4cccs4)CC3)c3cccn3c12 | 60 |  |
| c1ccc(CN2CCN(c3nc4cccnc4n4cccc34)CC2)cc1 | 2.3 | EC50 [2]: 32 nM; Efficacy (NG108-15 [4]): Partial agonist |
| N#CCN1CCN(c2nc3cccc(F)c3n3cccc23)CC1 | 3800 | Kp [5]: 0.1 |
| Fc1cccc2nc(N3CCN(CC4N=NN=N4)CC3)c3cccn3c12 | 690 |  |
| Fc1ccc2c(c1)nc(N1CCN(Cc3ccco3)CC1)c1cccn12 | 11 | EC50 [2]: 6.6 nM; Efficacy (NG108-15 [4]): Partial agonist |
| CN1CCN(c2nc3cccnc3n3ccnc23)CC1 | 6.6 |  |
| Fc1ccc2c(c1)nc(N1CCN(Cc3cccs3)CC1)c1cccn12 | 12 |  |
| OCCN1CCN(c2nc3cccnc3n3ccnc23)CC1 | 38 |  |
| CN1CCN(c2nc3cc(F)ccc3n3ccnc23)CC1 | 5.2 | EC50 [2]: 7.2 nM; Efficacy (NG108-15 [3]): Agonist |
| CN1CCN(c2nc3cc(OCc4ccccc4)ccc3n3cccc23)CC1 | 225 |  |
| CN1CCN(c2nc3cc(O)ccc3n3cccc23)CC1 | 0.67 | EC50 [2]: 1.6 nM; Efficacy (NG108-15 [3]): Agonist |
| Cc1ccc2c(c1)nc(N1CCN(Cc3ccccc3)CC1)c1cccn12 | 24 |  |

| Structure (SMILES) | IC50 [1] [nM] | further results |
| --- | --- | --- |
| CN1CCN(c2nc3ccccc3n3ccnc23)CC1 | 3.8 | EC50 [2]: 15 nM; Efficacy (NG108-15 [3]): Agonist |
| Cc1cc2nc(N3CCNCC3)c3cccn3c2cc1C | 113 |  |
| CN1CCN(C2=NC=CN3CCN=C23)CC1 | 3650 |  |
| CN1CCN(c2nc3cc(Cl)c(Cl)cc3n3cccc23)CC1 | 97 |  |
| Cc1cc2nc(N3CCN(Cc4ccccc4)CC3)c3cccn3c2cc1C | 44 |  |
| CN1CCN(c2nc3cc(F)ccc3n3cccc23)CC1 |  | EC50 [2]: 3 nM; Efficacy (NG108-15 [3]): Agonist |
| Fc1ccc2c(c1)nc(N1CCN(Cc3ccccc3)CC1)c1cccn12 | 13 | EC50 [2]: 4.2 nM; Efficacy (NG108-15 [4]): Partial agonist |
| Cc1cccc2nc(N3CCN(Cc4ccc(Br)s4)CC3)c3cccn3c12 | 104 |  |
| Clc1cc2nc(N3CCN(Cc4ccccc4)CC3)c3cccn3c2cc1Cl | 118 |  |
| Cc1[nH]c2ccc(O)cc2c1CCN |  | Ki [6]: 200 nM |
| CN1[C@@H]2CC[C@H]1C[C@@H](OC(=O)c1cc(Cl)cc(Cl)c1)C2 [BEMESETRON] | 97 |  |
| Cc1ccc2c(c1)nc(N1CCNCC1)c1cccn12 | 16.4 |  |
| Fc1cccc2nc(N3CCN(Cc4ccc5ccccc5c4)CC3)c3cccn3c12 | 780 | Kp [5]: 2.8 |
| O=C(O)CN1CCN(c2nc3cccc(F)c3n3cccc23)CC1 | 920 |  |
| CN1CCN(c2nccn3cccc23)CC1 | 1930 |  |
| c1cnc2nc(N3CCNCC3)c3cccn3c2c1 | 3.1 |  |
| CN1CCN(c2nc3ccccc3c3ccnn23)CC1 | 1.6 | EC50 [2]: 2.7 nM; Efficacy (NG108-15 [3]): Agonist |
